In ChEMBL document CHEMBL1926551, “Design, synthesis and in vitro evaluation of novel chroman-4-one, chroman, and 2H-chromene derivatives as human rhinovirus capsid-binding inhibitors” (Bioorg Med Chem, 2011):

Assays:
rhinovirus A1B = assay: Antiviral activity against Human rhinovirus 1B infected in human HeLa cells assessed as inhibition of virus induced-plaque formation after 3 days by neutral red-based plaque reduction assay; format: functional, organism-based; details: Rhinovirus A, 72 h
Procedure, shortened: (§1)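 HeLa (Ohio) monolayers infected with virus giving about 100 plaques/well and adsorbed 1 h at 33 °C. The inoculum was removed and cells were overlaid with plaque medium ± fourfold compound dilutions, starting from the maximum non-cytotoxic concentration (MNTC). After 3 days at 33 °C, cells were stained with neutral red (0.2 mg/mL in PBS, pH 7.4) and plaques counted, triplicate wells.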

[1] = Therapeutic index, ratio of TC50 for human HeLa cells to IC50 for Human rhinovirus 14 infected in human HeLa cells; format: cell-based; details: read-out: TI
Procedure, shortened: (§2)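 Therapeutic index calculated as HeLa TC50 (XTT, 3 days) divided by the plaque-reduction IC50 for the respective serotype.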

[2] = Therapeutic index, ratio of TC50 for human HeLa cells to IC50 for Human rhinovirus 1B infected in human HeLa cells; format: cell-based; details: read-out: TI; procedure, shortened: as §2
rhinovirus B14 [3] = assay: Antiviral activity against Human rhinovirus 14 infected in human HeLa cells assessed as inhibition of virus induced-plaque formation after 3 days by neutral red-based plaque reduction assay; format: functional, organism-based; details: Rhinovirus B, 72 h
Procedure, shortened: as §1, with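 “wells. IC50 came from % plaque reduction vs log dose; where 50% was not reached, % inhibition at the MNTC was reported.” for “wells.”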

[4] = Ratio of IC50 for Human rhinovirus 1B to IC50 for Human rhinovirus 14; format: functional
[5] = Cytotoxicity against human HeLa cells after 3 days by microscopic analysis; format: cell-based; details: read-out: MNCC
Procedure, shortened: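 HeLa cells exposed to twofold compound dilutions for 3 days at 37 °C and morphology scored microscopically on day 3. The MNTC is the highest concentration leaving morphology and viability unchanged in 100% of cells.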

[6] = Cytotoxicity against human HeLa cells after 3 days by XTT based ELISA reader; format: cell-based; details: read-out: TC50
Procedure, shortened: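 HeLa cells seeded at 2 × 10^3 cells/well in growth medium (MEM, 8% FCS) with twofold compound dilutions from the maximum soluble concentration, triplicate wells. Matched ethanol controls were run. Plates were held 3 days at 37 °C, 5% CO2, then XTT was added (final 0.15 mg/mL) for 4 h.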

rhinovirus B14 [7] = assay: Antiviral activity against Human rhinovirus 14 infected in human HeLa cells assessed as inhibition of virus induced-plaque formation at 25 uM after 3 days by neutral red-based plaque reduction assay; format: functional; details: Rhinovirus B, 72 h; procedure, shortened: as §1
rhinovirus B14 [8] = assay: Antiviral activity against Human rhinovirus 14 infected in human HeLa cells assessed as inhibition of virus induced-plaque formation at 12.5 uM after 3 days by neutral red-based plaque reduction assay; format: functional; details: Rhinovirus B, 72 h
Procedure, shortened: as §1, with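 “wells. IC50 came from % plaque reduction vs log dose; where 50% was not reached, % inhibition at the MNTC was reported.” for “wells.”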

SMILES	IC50 (rhinovirus A1B) [µM]	selectivity ratio [1]	selectivity ratio [2]	IC50 (rhinovirus B14 [3]) [µM]	Ratio IC50 [4]	MNTC at 72 h [5] [µM]	CC50 at 72 h [6] [µM]	inhibition at 25 µM (rhinovirus B14 [7]) [%]	inhibition at 12.5 µM (rhinovirus B14 [8]) [%]
O=C1/C(=C/C=C/c2ccc(Cl)cc2)COc2ccc(Cl)cc21	3.35	17.6	7.46	1.42	2	12.5	25		
O=C1/C(=C/C=C/c2ccccc2)COc2ccc(F)cc21	4.98	2.94	10	17		25	50		
Clc1ccc2c(c1)C/C(=C/C=C/c1ccccc1)CO2	2.79		17.9			25	50	30.3	
O=C1/C(=C/C=C/c2ccc(Cl)cc2)COc2ccccc21	2.54		19.7			25	50	17.1	
Clc1ccc(C/C=C/C2=Cc3cc(Cl)ccc3OC2)cc1	9.73		10.3			25	100	27	
Clc1ccc(/C=C/C=C2\COc3ccccc3C2)cc1	1.39	8.31	36	6.02		25	50		
O=C1/C(=C/C=C/c2ccccc2)COc2ccccc21	0.85		29.4			12.5	25		7.2
O=C1/C(=C/C=C/c2ccccc2)COc2ccc(Cl)cc21	0.99		50.5			25	50	48.6	
